Source: EPA's CvTdb concentration-time database
Where “and” joins values, the source holds several entries; their conditions need not be identical. Equal values may be shown once.

System: mouse
Assay: concentration in blood after dosing; negative times count back from the end of exposure
Details: dosed: tert-amyl methyl ether, inhalation, duration: 6 hr, CD-1 (Charles River)
Outline: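 A PubMed search, classifier screening and manual review identified published in vivo toxicokinetic studies, which together with two structured collections supplied concentration-versus-time and amount-versus-time points. Points were mostly digitised from plot screenshots with WebPlotDigitizer, otherwise copied from tables. Dose, route, subject details and medium were hand-curated from each paper, and sampling and analytical methods are those of the sources, often unreported.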

CCC(C)(C)O [tertiary amyl alcohol]
male
Details	concentration in blood
0.1295 h, 2500 ppm	209 µg/mL
0.1808 h, 500 ppm	29.6 µg/mL
0.1823 h, 500 ppm	32.6 µg/mL
0.1835 h, 500 ppm	34.9 µg/mL
0.1993 h, 2500 ppm	170 µg/mL
0.2 h, 2500 ppm	165 µg/mL
0.2011 h, 2500 ppm	158 µg/mL
0.5116 h, 500 ppm	16.7 µg/mL
0.5437 h, 500 ppm	19.5 µg/mL
0.545 h, 500 ppm	22 µg/mL
0.5455 h, 500 ppm	23.1 µg/mL
0.5766 h, 2500 ppm	194 µg/mL
0.5768 h, 2500 ppm	193 µg/mL
0.5776 h, 2500 ppm	187 µg/mL
0.59 h, 2500 ppm	109 µg/mL
1.057 h, 500 ppm	3.62 µg/mL
1.059 h, 500 ppm	7.19 µg/mL
1.061 h, 500 ppm	12.2 µg/mL
1.062 h, 500 ppm	12.6 µg/mL
1.12 h, 2500 ppm	175 µg/mL
1.123 h, 2500 ppm	155 µg/mL and 153 µg/mL and 151 µg/mL
1.914 h, 500 ppm	0.752 µg/mL
1.945 h, 500 ppm	0.139 µg/mL
2.052 h, 2500 ppm	105 µg/mL
2.058 h, 2500 ppm	66.5 µg/mL and 65.3 µg/mL
2.059 h, 2500 ppm	57.7 µg/mL
4.101 h, 2500 ppm	3.63 µg/mL and 1.94 µg/mL
9.951 h, 500 ppm	0.0739 µg/mL
10.17 h, 2500 ppm	1.84 µg/mL
17.96 h, 500 ppm	0.00851 µg/mL
18.11 h, 2500 ppm	2.12 µg/mL
126 s, 500 ppm	44.3 µg/mL
133 s, 2500 ppm	192 µg/mL
137 s, 2500 ppm	184 µg/mL
138 s, 2500 ppm	183 µg/mL
151 s, 500 ppm	57.9 µg/mL
343 s, 500 ppm	42.5 µg/mL

male, during exposure
Details	concentration in blood
-6 h, 100 ppm	0.00359 µg/mL
-5.999 h, 500 ppm	1.22 µg/mL
-5.907 h, 500 ppm	2.45 µg/mL
-5.876 h, 500 ppm	2.75 µg/mL
-5.873 h, 2500 ppm	2.95 µg/mL
-5.818 h, 100 ppm	0.247 µg/mL and 0.289 µg/mL
-5.817 h, 100 ppm	0.326 µg/mL and 0.401 µg/mL
-5.814 h, 500 ppm	4.08 µg/mL
-5.771 h, 100 ppm	0.487 µg/mL
-5.747 h, 2500 ppm	7.17 µg/mL
-5.725 h, 100 ppm	0.6 µg/mL
-5.72 h, 500 ppm	7.75 µg/mL
-5.659 h, 100 ppm	0.386 µg/mL and 0.45 µg/mL
-5.567 h, 500 ppm	6.22 µg/mL
-5.507 h, 500 ppm	5.1 µg/mL
-5.476 h, 100 ppm	0.694 µg/mL
-5.474 h, 500 ppm	9.59 µg/mL
-5.464 h, 2500 ppm	25.7 µg/mL
-5.433 h, 2500 ppm	29.9 µg/mL
-5.244 h, 2500 ppm	40.1 µg/mL
-5.135 h, 500 ppm	11.4 µg/mL and 11.6 µg/mL
-5.134 h, 500 ppm	13.7 µg/mL and 14.1 µg/mL
-4.958 h, 100 ppm	0.72 µg/mL
-4.937 h, 100 ppm	0.51 µg/mL
-4.936 h, 100 ppm	0.63 µg/mL
-4.934 h, 100 ppm	0.828 µg/mL
-4.899 h, 2500 ppm	67.1 µg/mL
-4.898 h, 2500 ppm	64.1 µg/mL and 61.6 µg/mL
-4.897 h, 2500 ppm	57.4 µg/mL
-4.057 h, 500 ppm	20.9 µg/mL
-4.055 h, 500 ppm	23.9 µg/mL
-4.054 h, 500 ppm	26.2 µg/mL and 27.3 µg/mL
-4 s, 500 ppm	33.8 µg/mL
-3.898 h, 100 ppm	0.686 µg/mL
-3.897 h, 100 ppm	0.87 µg/mL
-3.895 h, 100 ppm	1.13 µg/mL
-3.874 h, 100 ppm	0.926 µg/mL
-3.797 h, 2500 ppm	131 µg/mL
-3.796 h, 2500 ppm	123 µg/mL and 121 µg/mL
-3.791 h, 2500 ppm	94.9 µg/mL
-2.118 h, 500 ppm	33.2 µg/mL
-2.087 h, 500 ppm	34.4 µg/mL and 34.6 µg/mL
-2.086 h, 500 ppm	36.7 µg/mL
-1.99 h, 2500 ppm	155 µg/mL
-1.979 h, 100 ppm	1.16 µg/mL
-1.978 h, 100 ppm	1.21 µg/mL
-1.96 h, 2500 ppm	162 µg/mL
-1.957 h, 2500 ppm	146 µg/mL
-1.953 h, 100 ppm	1.57 µg/mL

CCC(C)(C)OC [tertiary amyl methyl ether]
Details	concentration in blood [µg/mL]
0.102 h, 100 ppm, male	0.239
0.1024 h, 100 ppm, male	0.295
0.1031 h, 100 ppm, male	0.389
0.1368 h, 500 ppm, male	3.51
0.1371 h, 500 ppm, male	4.13
0.1374 h, 500 ppm, male	4.84
0.1381 h, 500 ppm, male	6.06
0.1502 h, 100 ppm, male	0.655
0.1928 h, 2500 ppm, male	29.9
0.1936 h, 2500 ppm, male	24.4
0.3202 h, 500 ppm, male	2.39
0.3841 h, 2500 ppm, male	24.8
0.385 h, 2500 ppm, male	19.7
0.3858 h, 2500 ppm, male	14.7
0.4399 h, 100 ppm, male	0.209
0.444 h, 2500 ppm, female	22.7
0.4444 h, 2500 ppm, female	20.1
0.4448 h, 2500 ppm, female	17.2
0.4618 h, 100 ppm, male	0.127
0.4629 h, 100 ppm, male	0.273
0.8712 h, 500 ppm, male	0.0374
0.8718 h, 500 ppm, male	1.26
0.9575 h, 2500 ppm, male	15.1
0.9591 h, 2500 ppm, male	4.95
0.9832 h, 2500 ppm, female	10
1.014 h, 2500 ppm, female	15.5
1.656 h, 100 ppm, male	0.0026
2.039 h, 2500 ppm, male	5.35
2.04 h, 2500 ppm, male	0.286
9.736 h, 500 ppm, male	0.0671
9.816 h, 100 ppm, male	0.00138
9.95 h, 2500 ppm, male	0.153
17.75 h, 100 ppm, male	0.00394
17.86 h, 2500 ppm, male	0.441
57.5 min, 2500 ppm, male	10
224 s, 2500 ppm, female	37.5
226 s, 2500 ppm, female	34.9
229 s, 2500 ppm, female	29.4

during exposure
Details	concentration in blood
-171 s, 100 ppm, male	1.33 µg/mL
-165 s, 100 ppm, male	1.57 µg/mL
-160 s, 100 ppm, male	1.75 µg/mL
-6 h, 100 ppm, male	1.19 µg/mL
-6 h, 2500 ppm, male	19.4 µg/mL
-5.956 h, 100 ppm, male	1.08 µg/mL
-5.842 h, 100 ppm, male	1.22 µg/mL
-5.755 h, 100 ppm, male	0.806 µg/mL
-5.69 h, 500 ppm, male	7.23 µg/mL
-5.688 h, 500 ppm, male	9.58 µg/mL
-5.663 h, 100 ppm, male	1.04 µg/mL
-5.662 h, 100 ppm, male	1.1 µg/mL
-5.642 h, 100 ppm, male	0.814 µg/mL
-5.627 h, 2500 ppm, female	37.5 µg/mL
-5.168 h, 500 ppm, male	7.23 µg/mL
-5.167 h, 500 ppm, male	8.96 µg/mL
-5.138 h, 500 ppm, male	5.9 µg/mL
-5.124 h, 100 ppm, male	0.78 µg/mL
-5.123 h, 100 ppm, male	0.866 µg/mL
-5.122 h, 100 ppm, male	1.09 µg/mL
-5.094 h, 2500 ppm, female	64.1 µg/mL
-5.092 h, 2500 ppm, female	54.4 µg/mL
-5.089 h, 2500 ppm, female	32.5 µg/mL
-5.084 h, 2500 ppm, male	49.4 µg/mL
-5.083 h, 2500 ppm, male	44.3 µg/mL
-5.081 h, 2500 ppm, male	34.6 µg/mL
-5.077 h, 2500 ppm, male	9.69 µg/mL
-5.053 h, 2500 ppm, male	59.5 µg/mL
-4.247 h, 500 ppm, male	9.57 µg/mL
-4.246 h, 500 ppm, male	11.4 µg/mL
-4.245 h, 500 ppm, male	12 µg/mL
-4.086 h, 100 ppm, male	0.926 µg/mL
-4.061 h, 100 ppm, male	1.22 µg/mL
-4.06 h, 100 ppm, male	1.36 µg/mL
-4.007 h, 2500 ppm, male	71.7 µg/mL
-4.005 h, 2500 ppm, male	61.1 µg/mL
-3.988 h, 2500 ppm, female	67.1 µg/mL
-3.987 h, 2500 ppm, female	61.6 µg/mL
-3.974 h, 2500 ppm, male	66.6 µg/mL
-3.972 h, 2500 ppm, male	49.3 µg/mL
-2.21 h, 500 ppm, male	33.8 µg/mL
-2.166 h, 2500 ppm, male	78.8 µg/mL
-2.165 h, 2500 ppm, male	72.5 µg/mL
-2.164 h, 2500 ppm, male	66.2 µg/mL
-2.159 h, 2500 ppm, female	96.1 µg/mL
-2.144 h, 100 ppm, male	1.31 µg/mL and 1.34 µg/mL
-2.142 h, 100 ppm, male	1.57 µg/mL
-2.129 h, 500 ppm, male	11.9 µg/mL
-2.128 h, 500 ppm, male	13.7 µg/mL
-2.127 h, 500 ppm, male	15.5 µg/mL
-2.125 h, 2500 ppm, female	81.4 µg/mL
-2.122 h, 100 ppm, male	1.22 µg/mL
-0.1963 h, 500 ppm, male	12 µg/mL
-0.1937 h, 500 ppm, male	17.2 µg/mL
-0.1933 h, 500 ppm, male	17.8 µg/mL
-0.1652 h, 2500 ppm, male	83.4 µg/mL
-0.1636 h, 2500 ppm, male	73.7 µg/mL
-0.1617 h, 2500 ppm, male	61.5 µg/mL
-0.1057 h, 2500 ppm, female	101 µg/mL
-0.1034 h, 2500 ppm, female	86.4 µg/mL
-0.1026 h, 2500 ppm, female	81.3 µg/mL
